From ChEMBL document CHEMBL4699388, “Antiproliferative activities of tricyclic amides derived from beta-caryophyllene via the Ritter reaction against MDA-MB-231 breast cancer cells” (RSC Med Chem, 2020)
pIC50: −log10 of the molar value. Each block holds one molecule with its values, some of them ahead of it. Active and inactive are the calls of the source. The rule behind the calls is not given here.

Columns and labels:
MDA-MB-231 [1] = test: Antiproliferative activity against human MDA-MB-231 cells assessed as reduction in cell viability at 25 to 50 uM measured after 48 hrs by MTS assay; assay type: functional, cell-based; conditions: dose microM 25-50, time 48.0 hrs
Procedure, shortened: (§1)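 MDA-MB-231 cells exposed to compounds at 25 and 50 μM for 48 h. Viability is compared with a DMSO-treated control. Mean ± SEM from three separate experiments; significance vs control.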

MDA-MB-231 [2] = test: Antiproliferative activity against human MDA-MB-231 cells assessed as reduction in cell viability measured after 48 hrs by MTS assay; assay type: functional, cell-based; conditions: MDA-MB-231, 48 h
Procedure, shortened: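 Concentration–response in MDA-MB-231 cells across a wide concentration range. The dose–response data are used to calculate IC50 for proliferation (MTS).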

MDA-MB-231 [3] = test: Antiproliferative activity against human MDA-MB-231 cells assessed as reduction in cell viability at 50 uM measured after 48 hrs by MTS assay; assay type: functional, cell-based; procedure, shortened: as §1
[4] = Aqueous solubility of the compound; assay type: physicochemical; conditions: buffer
Vero [5] = test: Cytotoxicity against African green monkey Vero cells assessed as reduction in cell viability measured at 168 uM after 72 hrs by resazurin assay relative to control; assay type: cell-based; conditions: chlorocebus sabaeus
Vero [6] = test: Cytotoxicity against African green monkey Vero cells assessed as reduction in cell viability measured after 72 hrs by resazurin assay; assay type: cell-based; conditions: chlorocebus sabaeus
MDA-MB-231 [7] = test: Antiproliferative activity against human MDA-MB-231 cells assessed as reduction in cell viability at 5 uM measured after 48 hrs by MTS assay; assay type: functional, cell-based
[8] = Selectivity ratio of cytotoxicity against African green monkey Vero cells assessed as reduction in cell viability measured after 72 hrs by resazurin assay to antiproliferative activity against human MDA-MB-231 cells assessed as reduction in cell viability measured after 48 hrs by MTS assay; assay type: toxicity, cell-based; conditions: Vero cells versus MDA-MB-231 cells
MDA-MB-231 [9] = test: Cell cycle arrest in human MDA-MB-231 cells at 10 uM measured after 24 hrs by RNaseA/propidium iodide staining based flow cytometry analysis; assay type: functional
Procedure, shortened: (§2)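 MDA-MB-231 cells treated 24 h with 10 μM or 9 μM test agent or DMSO control. Cell cycle distribution is read by flow cytometry and expressed as percentage change from control. Mean ± SEM, three separate experiments; p vs DMSO control.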

MDA-MB-231 [10] = test: Induction of apoptosis in human MDA-MB-231 cells assessed as late apoptotic cells at 20 uM measured after 48 hrs by annexicV-FITC/propidium iodide staining based flow cytometry analysis (reference value: 4.4 %); assay type: functional
MDA-MB-231 [11] = test: Induction of apoptosis in human MDA-MB-231 cells assessed as healthy cells at 20 uM measured after 48 hrs by annexicV-FITC/propidium iodide staining based flow cytometry analysis (reference value: 87.4 %); assay type: functional
MDA-MB-231 [12] = test: Induction of apoptosis in human MDA-MB-231 cells assessed as necrotic cells at 20 uM measured after 48 hrs by annexicV-FITC/propidium iodide staining based flow cytometry analysis (reference value: 2.4 %); assay type: functional
MDA-MB-231 [13] = test: Induction of apoptosis in human MDA-MB-231 cells assessed as early apoptotic cells at 20 uM measured after 48 hrs by annexicV-FITC/propidium iodide staining based flow cytometry analysis (reference value: 5.8 %); assay type: functional
MDA-MB-231 [14] = test: Cell cycle arrest in human MDA-MB-231 cells assessed as accumulation at G2/M phase at 9 uM measured after 24 hrs by RNaseA/propidium iodide staining based flow cytometry analysis relative to control; assay type: functional; procedure, shortened: as §2
MDA-MB-231 [15] = test: Induction of apoptotic cell death in human MDA-MB-231 cells at 20 uM measured after 48 hrs by annexicV-FITC/propidium iodide staining based flow cytometry analysis; assay type: functional
Vero [16] = test: Cytotoxicity against African green monkey Vero cells assessed as reduction in cell viability measured at 129 uM after 72 hrs by resazurin assay relative to control; assay type: cell-based; conditions: chlorocebus sabaeus
MDA-MB-231 [17] = test: Cell cycle arrest in human MDA-MB-231 cells assessed as decrease in cell population at G0/G1 phase at 9 uM measured after 24 hrs by RNaseA/propidium iodide staining based flow cytometry analysis; assay type: functional; procedure, shortened: as §2

pIC50 (MDA-MB-231 [2]): 4.43
Compound: CCCCN[C@]12CCC[C@](C)(CC[C@@H]3[C@@H]1CC3(C)C)C2
Activity (MDA-MB-231 [1]): Active

solubility [4]: Insoluble
Compound: CCCCCN[C@]12CCC[C@](C)(CC[C@@H]3[C@@H]1CC3(C)C)C2
Activity (MDA-MB-231 [3]): Active

pIC50 (MDA-MB-231 [2]): 4.63
Compound: CC1(C)C[C@H](NCc2ccccc2)[C@]23CCC[C@@](C)(CC[C@@H]12)C3
Activity (MDA-MB-231 [1]): Active

pIC50 (MDA-MB-231 [2]): 4.34
Compound: CCCN[C@]12CCC[C@](C)(CC[C@@H]3[C@@H]1CC3(C)C)C2
Activity (MDA-MB-231 [1]): Active

pIC50 (MDA-MB-231 [2]): 5.09
Compound: CC1(C)C[C@H](NC(=O)CCl)[C@]23CC[C@@H](NC(=O)CCl)[C@@](C)(CC[C@@H]12)C3
Activity (Vero [6]): 129 µM
inhibition (MDA-MB-231 [7]): Active
selectivity ratio [8]: 25
Activity (MDA-MB-231 [1]): Active
Activity (MDA-MB-231 [10]): 74.3%
Activity (MDA-MB-231 [14]): 91%
Activity (MDA-MB-231 [11]): 7.6%
Activity (MDA-MB-231 [12]): 4.6%
Activity (MDA-MB-231 [13]): 13.5%
Activity (MDA-MB-231 [15]): Active
Activity (Vero [16]): 88%
Activity (MDA-MB-231 [17]): Active

Further lines, the molecule ahead of its results:

Compound: CC1(C)C[C@H](NC(=O)CCl)[C@]23CCC[C@@](C)(CC[C@@H]12)C3
Activity (Vero [5]): 89%
Activity (Vero [6]): 168 µM
inhibition (MDA-MB-231 [7]): Active
selectivity ratio [8]: 33
Activity (MDA-MB-231 [1]): Active
Activity (MDA-MB-231 [9]): inactive
Activity (MDA-MB-231 [10]): 13.9%
Activity (MDA-MB-231 [11]): 57.8%
pIC50 (MDA-MB-231 [2]): 5.01
Activity (MDA-MB-231 [12]): 18.4%
Activity (MDA-MB-231 [13]): 9.9%

Compound: CC1(C)C[C@H]2[C@H]1CC[C@@]1(C)CCC[C@]2(NC(=O)CCl)C1
Activity (MDA-MB-231 [1]): Active
pIC50 (MDA-MB-231 [2]): 4.67

Compound: CC1(C)C[C@H]2[C@H]1CC[C@@]1(C)CCC[C@]2(N)C1
Activity (MDA-MB-231 [1]): Active
pIC50 (MDA-MB-231 [2]): 4.46

Compound: CCCCC(=O)N[C@]12CCC[C@](C)(CC[C@@H]3[C@@H]1CC3(C)C)C2
Activity (MDA-MB-231 [1]): Active
pIC50 (MDA-MB-231 [2]): 4.26
